In the library only some 4.1% were active in any assay of this set; here they are far more common.
CHOP UPR activ = apoptotic UPR (CHOP) activation; 330,000 tested, 0.34% active; CHO-CHOP luciferase reporter, luminescence; percent of tunicamycin response over DMSO baseline; activation, % at 10 µM;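 active = at 10 µM dose, activation of 40% or more, normalized to positive control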;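 also: 100% = tunicamycin at 10 µg/mL and 0% = DMSO alone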
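System: CHO CHOP reporter cells. Amount: 500 cells per well. Buffer or medium: F12 medium, 10% FBS. Compound dosing: one dose, 10 µM in 0.5% DMSO. Incubation: 6 h compound exposure at 37 °C after overnight seeding. Technique: Steady-Glo luciferase luminescence. Benchmarks: tunicamycin and DMSO controls.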
XBP1 UPR activ = adaptive UPR (XBP1) activation; CHO-XBP1 luciferase reporter, IRE1-XBP1 UPR activation, luminescence; percent of tunicamycin response, DMSO as zero; activation, % at 20 µM; 330,000 tested, 0.33% active;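 active = versus positive control, 20 µM dose yields 30% or more activation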;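 also: 100% = tunicamycin at 10 µg/mL and 0% = DMSO only wells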
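Material: IRE1-XBP1 luciferase reporter CHO line / Quantity: one thousand reporter cells per well / Buffer or medium: F12 with 10% serum / Compound: 20 µM single concentration, DMSO 1% / Times: 6 h treatment, 37 °C / Detection: Steady-Glo luciferase glow luminescence, 10 min after reagent addition / Benchmarks: tunicamycin high, DMSO low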
Mdm2 MdmX PPI = disrupts the human Mdm2-MdmX interaction | AID 485346 | SaOS-2 split-luciferase Mdm2/MdmX complementation, luminescence | O15151+Q00987 | 330,000 tested, 3% active | inhibition, % at 8 µM;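 active = inhibition of at least 50% at 8 µM in the primary screen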
Target sequence (O15151 whole entry, looked up): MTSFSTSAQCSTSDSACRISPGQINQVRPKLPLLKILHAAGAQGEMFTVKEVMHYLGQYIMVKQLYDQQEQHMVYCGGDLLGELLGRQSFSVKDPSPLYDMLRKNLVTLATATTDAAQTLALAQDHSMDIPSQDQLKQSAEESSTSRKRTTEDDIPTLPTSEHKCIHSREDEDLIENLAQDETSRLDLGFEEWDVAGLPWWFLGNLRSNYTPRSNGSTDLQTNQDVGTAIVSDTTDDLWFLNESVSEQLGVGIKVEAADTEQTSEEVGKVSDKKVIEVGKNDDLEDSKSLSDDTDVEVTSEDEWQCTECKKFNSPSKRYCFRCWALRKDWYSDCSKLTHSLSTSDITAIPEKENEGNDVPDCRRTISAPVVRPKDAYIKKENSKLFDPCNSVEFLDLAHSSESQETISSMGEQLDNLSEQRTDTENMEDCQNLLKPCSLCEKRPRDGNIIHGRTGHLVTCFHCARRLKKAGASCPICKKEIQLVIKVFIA
Target sequence (Q00987 whole entry, looked up): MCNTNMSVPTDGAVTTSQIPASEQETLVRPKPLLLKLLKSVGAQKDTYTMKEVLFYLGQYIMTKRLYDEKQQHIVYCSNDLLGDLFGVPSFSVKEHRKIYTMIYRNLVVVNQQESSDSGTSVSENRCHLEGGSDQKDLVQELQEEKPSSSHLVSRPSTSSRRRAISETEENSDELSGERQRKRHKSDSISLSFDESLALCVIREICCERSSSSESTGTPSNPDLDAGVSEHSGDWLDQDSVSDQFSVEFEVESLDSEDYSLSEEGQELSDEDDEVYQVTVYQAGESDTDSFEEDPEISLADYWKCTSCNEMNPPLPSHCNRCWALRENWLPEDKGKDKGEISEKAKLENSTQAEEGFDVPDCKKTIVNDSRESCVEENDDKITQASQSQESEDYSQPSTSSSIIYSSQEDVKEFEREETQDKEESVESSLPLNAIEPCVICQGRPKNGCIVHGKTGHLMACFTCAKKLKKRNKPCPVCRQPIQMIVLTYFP
Apaf1 inhib = blocks human Apaf-1 apoptosome activity | inhibition, % at 20 µM | AID 489030 | 330,000 tested, 0.71% active | reconstituted apoptosome caspase-3 activity, DEVD-Rh110 fluorescence; active = inhibition of at least 40% at 20 µM;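 also: plate controls were DMSO wells for no effect and DEVD-CHO caspase inhibitor wells for full effect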
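Medium: Hepes buffer, pH 7.5 / System: biochemical Apaf-1 apoptosome reconstitution / Measured by: Rh110 fluorescence, excitation 480 nm, emission 540 nm / Times: compound with Apaf-1, dATP, procaspase-3 30 min, then 50 min reaction, room temperature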
UBC13 polyUb = inhibitors of human UBC13 polyubiquitin chain formation | 330,000 tested, 0.47% active | TR-FRET | P61088 | inhibition, % at 20 µM; in the data active = inhibition above about 45%, passing the limit was not always enough
Casp3 UBC13 ctr = caspase-3 inhibition (UBC13 counter-screen); shares compounds with UBC13 polyUb; Recombinant caspase-3, Caspase-Glo 3/7 luminescence, 60 min; inhibition, % at 20 µM; 1,400 tested, 4% active; AID 488856;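 active = mean inhibition across replicates above about 26%, limit read from the data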;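 also: plate controls were DMSO with caspase-3 for no effect and DMSO wells lacking enzyme for full effect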
UBC13 conf = confirmation of human UBC13 polyubiquitin inhibitors; UBC13 polyubiquitination, TR-FRET, biochemical; inhibition, % at 10 µM; 1,400 tested, 68% active; shares compounds with UBC13 polyUb; AID 488859; in the data active = inhibition above about 45%
Mdm2-MdmX conf = confirmation of human Mdm2/MdmX interaction inhibitors; Mdm2-MdmX binding, luminescent assay; inhibition, % at 8 µM; shares compounds with Mdm2 MdmX PPI; 10,000 tested, 55% active; in the data active = inhibition above about 40%
FLuc counter = inhibits full-length luciferase, flagging false Mdm2/MdmX hits; shares compounds with Mdm2 MdmX PPI; SaOS-2 full-length luciferase counterscreen, luminescence; inhibition, % at 8 µM; 6,200 tested, 77% active;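 active = mean inhibition at 8 µM reaching about 37%, which flags the compound as non-specific, limit read from the data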;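 also: p53-null SaOS-2 cells with luciferase driven by a doxycycline-inducible promoter; compound on cells about two nights before reading with doxycycline added after day one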
Apaf-1 inh conf2 = confirmation of Apaf-1 inhibitors | inhibition, % at 20 µM | 1,800 tested, 25% active | shares compounds with Apaf1 inhib | reconstituted apoptosome, caspase-3 DEVD-Rh110 fluorescence | AID 504614;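 active = mean inhibition of at least 40% at 20 µM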;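 also: plate controls were DMSO wells for no effect and DEVD-CHO caspase inhibitor control wells for full effect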
Rh110 interf inh = interferes with Rh110 fluorescence, flagging false Apaf-1 inhibitors | shares compounds with Apaf1 inhib | Rh110 fluorescence interference, quenched caspase reaction | activation (fluorescence interference), % at 20 µM | 1,800 tested, under 10 active;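 active = signal rise of 40% or more at 20 µM, treated as a fluorescence artifact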
Apaf1 inh interf = counter-screen for Apaf-1 inhibitors: fluorescence interference, dose response; shares compounds with Apaf1 inhib; fluorescence interference counterscreen, Apaf-1 assay format; IC50, µM; 460 tested, under 10 active; AID 588538; call rule not given here
* hit, by the source's call; x = no result shown.

SMILES	CHOP UPR activ	XBP1 UPR activ	Mdm2 MdmX PPI	Apaf1 inhib	UBC13 polyUb	Casp3 UBC13 ctr	UBC13 conf	Mdm2-MdmX conf	FLuc counter	Apaf-1 inh conf2	Rh110 interf inh	others
CC(C)C[C@H]1CN=C(Nc2ccccc2)N1CC1CCC(C(C)(C)C)CC1 (stereo partly specified)	-0.1	12.2	100.3*	56.0*	86.9*	-2.4	72.9*	38.6	20.5	23.1	14.3
CC1(C)Cc2c(sc(NC(=O)c3ccc4c(c3)OCCO4)c2C(N)=O)C(C)(C)N1	0.6	2.2	25.7	4.3	54.6*	-3.9	70.2*	x	x	x	x
Cc1ccc(C(=O)NCC(=O)OCC(=O)c2ccc(Br)s2)cc1	1.1	1.5	-3.2	9.4	-3.6	x	x	x	x	x	x
Cc1nn(CCC(=O)O)c2nc(-c3cccnc3)cc(C(F)(F)F)c12	0.1	-2.6	6.0	-1.1	24.6	x	x	x	x	x	x
Cc1cc(N)c2cc(NC(=O)/C=C/c3ccccc3Cl)ccc2n1	12.6	6.3	100.4*	64.3*	117.1*	-0.8	128.8*	99.8*	51.5*	77.4*	-3.4	Apaf1 inh interf=>100
CCOc1ccc(Oc2ccccc2NC(=O)CSCC(=O)Nc2cc(C)on2)cc1	1.5	-2.5	6.9	18.4	2.2	x	x	x	x	x	x
CN1C2CCC1/C(=C\c1ccccc1F)C(=O)/C2=C/c1ccccc1F	0.9	5.4	58.6*	3.1	15.8	x	x	41.2*	35.1	x	x
COc1cc2[nH]c(=S)nc(Nc3ccc(NC(C)=O)cc3)c2cc1OC	-0.9	-4.6	-19.0	-10.9	46.3*	3.8	47.8*	x	x	x	x
COCCNC(=O)c1ccc(CN2CCC(Cc3ccccc3)CC2)cc1	0.6	-1.8	-29.9	1.0	2.7	x	x	x	x	x	x
c1cc2c3c(cccc3c1)NC1(CCC3(CC1)Nc1cccc4cccc(c14)N3)N2	11.4	5.0	72.2*	40.1*	-35.8	x	x	20.6	x	44.9*	8.0	Apaf1 inh interf=>100
CC(=O)[C@]1(O)Cc2c(O)c3c(c(O)c2[C@@H](O[C@H]2C[C@H](N)[C@H](O)[C@H](C)O2)C1)C(=O)c1ccccc1C3=O	-3.9	-8.0	100.4*	46.6*	-406.1	x	x	98.4*	1.6	15.2	-32.1
NC1=NC[C@H](c2ccccc2)N1CCc1cc(C(F)(F)F)cc(C(F)(F)F)c1	2.3	1.6	80.1*	54.3*	80.4*	-2.4	53.0*	68.0*	57.3*	29.8	7.6
C=CCNc1nc(-c2c(C)nc3ncccn23)cs1	4.0	-5.6	9.2	3.9	-3.3	x	x	x	x	x	x
COc1ccc(C2=Nn3c(nnc3-c3ccccc3F)SC2)cc1OC1CCCC1	2.9	17.9	99.8*	47.3*	55.4*	6.8	40.4	86.0*	28.6	23.4	8.8
O=C(C[n+]1cc(-c2ccc(Cl)c(Cl)c2)n2c1CCC2)N1c2ccccc2Sc2ccccc21	1.1	2.2	25.4	26.2	45.2*	-3.8	39.2	x	x	x	x
COc1ccc2c(c1OC)C(=O)OC2C1c2c(cc3c(c2OC)OCO3)CCN1C (stereo unspecified)	1.5	-0.8	24.6	-8.7	5.0	x	x	x	x	x	x
Cc1cc(C)[n+](Cc2ccccc2)cc1C(N)=O	-0.9	0.3	0.2	-3.3	-4.2	x	x	x	x	x	x
CCN1CCN(CCc2nc3cc(NC(=O)COc4ccc(Cl)cc4)ccc3n2C)CC1	2.3	-5.3	4.6	8.1	10.5	x	x	x	x	x	x
O=C1NC(c2cccc([N+](=O)[O-])c2)Oc2ccccc21 (stereo unspecified)	2.3	-0.8	1.7	1.3	3.7	x	x	x	x	x	x
COc1ccc(S(=O)(=O)/N=C2\C=C(Nc3ccc(O)cc3)C(=O)c3ccccc32)cc1	-2.5	-7.2	100.3*	96.4*	-262.2	x	x	94.0*	6.5	98.0*	5.3	Apaf1 inh interf=>100
CC1(C(=O)NCc2cccnc2)CCC(=O)N1Cc1cccs1 (stereo unspecified)	-1.4	3.1	-2.7	-1.4	-5.6	x	x	x	x	x	x
CC(=O)OCC1OC(OC2C[C@]3(C)C(CC(O)C4C([C@](C)(CCC=C(C)C)OC5OC(CO)C(O)C(O)C5O)CC[C@]43C)[C@@]3(C)CCC(O)C(C)(C)C23)C(O[C@@H]2OC(C)C(O)C(O)C2O)C(O)C1O (stereo partly specified)	1.0	0.8	-5.8	10.2	-10.6	x	x	x	x	x	x
Cc1ccc(CCC(=O)Nc2ncc(Cc3cccc(Cl)c3Cl)s2)o1	0.8	23.4	68.9*	8.1	-6.6	x	x	66.5*	76.5*	x	x
O=c1cc(CSc2ccc(S(=O)(=O)N3CCCCC3)cn2)nc2sccn12	2.0	-1.0	-7.7	-4.4	-1.2	x	x	x	x	x	x
Cn1c(=O)c2c(ncn2Cc2ccccc2)n(C)c1=O	-0.4	-5.4	8.8	-9.3	49.8*	-1.6	29.9	x	x	x	x
SMILES	CHOP UPR activ	XBP1 UPR activ	Mdm2 MdmX PPI	Apaf1 inhib	UBC13 polyUb	Casp3 UBC13 ctr	UBC13 conf	Mdm2-MdmX conf	FLuc counter	Apaf-1 inh conf2	Rh110 interf inh	others
Cc1ccc(-c2oc3ncnc(N)c3c2-c2ccc(C)cc2)cc1	0.2	-0.3	3.7	24.6	88.3*	-1.5	82.2*	x	x	x	x
O=C(Nc1ccccc1)/C(=C1\CCCN1)[N+](=O)[O-]	-0.3	-1.9	9.8	-6.1	-22.8	x	x	x	x	x	x
COc1cc2sc(-c3ccccc3OC)c(-c3ccc(OCCN4CCCCC4)cc3)c2cc1OC	6.9	23.8	100.5*	65.7*	76.5*	-1.3	73.5*	43.2*	55.6*	25.3	12.3
CCC(C)[C@H]1CN=C(N)N1CCc1cc(C(F)(F)F)cc(C(F)(F)F)c1 (stereo partly specified)	-1.7	-1.4	60.1*	56.5*	79.4*	-3.1	46.5*	28.6	x	22.1	-2.5
COc1ccc(CCn2c(C)c(C(C)=O)c(C(C)=O)c2C)cc1OC	-0.1	-5.1	-11.3	-17.3	4.5	x	x	x	x	x	x
O=C1/C(=C/c2cccc([N+](=O)[O-])c2)CSc2ccc(Cl)cc21	0.7	6.8	13.8	-15.1	48.6*	0.7	82.7*	x	x	x	x
Cc1ccccc1NC1=C/C(=N\S(=O)(=O)c2cccs2)c2ccccc2C1=O	-4.9	-5.9	73.3*	97.0*	-167.4	x	x	100.2*	51.4*	98.8*	-7.5	Apaf1 inh interf=>100

From PubChem BioAssay
